Values joined by “and” are separate entries in the source; they are usually repeats but may differ in a detail not shown here. Identical values can stand only once.
Experiments:
rat α-glucosidase = test: α-glucosidase inhibition method; assay type: biochemical
Procedure, shortened: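 Enzyme was the supernatant of rat intestinal acetone powder in saline, sonicated at 4 °C and spun at 1008 ×g (4 °C, 30 min). Test compound (20–300 µg/mL) and enzyme pre-incubated 5 min at 37 °C in 50 mM phosphate pH 6.8. 3 mM PNPG added, then 30 min at 37 °C and A405 read.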

[1] = target: T1, porcine pancreatic α-amylase (Sus scrofa, UniProt P00690); test: biochemical; settings: α-Amylase inhibition method IC50 value
T1 sequence (P00690 16-511): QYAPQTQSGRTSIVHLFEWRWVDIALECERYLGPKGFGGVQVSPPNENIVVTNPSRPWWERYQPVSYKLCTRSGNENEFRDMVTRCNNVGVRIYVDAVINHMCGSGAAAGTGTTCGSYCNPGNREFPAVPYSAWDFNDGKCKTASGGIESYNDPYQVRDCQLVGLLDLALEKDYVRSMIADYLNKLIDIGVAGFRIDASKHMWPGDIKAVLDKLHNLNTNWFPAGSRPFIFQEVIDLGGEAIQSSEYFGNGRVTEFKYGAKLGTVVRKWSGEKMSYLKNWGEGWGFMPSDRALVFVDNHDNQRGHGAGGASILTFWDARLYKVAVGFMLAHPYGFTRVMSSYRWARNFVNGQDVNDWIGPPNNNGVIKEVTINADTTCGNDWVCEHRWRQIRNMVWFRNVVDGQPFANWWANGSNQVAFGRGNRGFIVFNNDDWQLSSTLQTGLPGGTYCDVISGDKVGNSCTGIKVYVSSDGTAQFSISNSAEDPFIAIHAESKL

[2] = DPPH free radical scavenging assay
Procedure, shortened: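 Test compound (20–300 µg/mL) mixed with an equal volume of DPPH solution, shaken vigorously, then kept 30 min in the dark at room temperature. Absorbance read at 517 nm. % scavenging = (OD control − OD sample)/OD control × 100, and IC50 derived from this. Ascorbic acid (10–150 µg/mL) served as positive control.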

[3] = ABTS radical scavenging assay
Procedure, shortened: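 ABTS radical cation formed by mixing 7 mM ABTS with 2.4 mM ammonium persulfate (1:1) and leaving 18–24 h in the dark at room temperature. Test compound (20–300 µg/mL) added to the ABTS solution and absorbance read at 734 nm. % inhibition = (OD control − OD sample)/OD control × 100, and IC50 taken from this. Ascorbic acid (10–150 µg/mL) served as positive control.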

| α-Glucosidase inhibition method IC50 value (rat α-glucosidase) | IC50 [1] | DPPH Assay IC50 value [2] | ABTS Assay IC50 value [3] | Structure (SMILES) |
| --- | --- | --- | --- | --- |
| 314.43 µg/mL | 519 µM | 660 µg/mL and 660.39 µg/mL | 81.50 µg/mL | Cc1cccc(N(O)N=Nc2ccc(S(=O)(=O)Nc3cc(C)on3)cc2)c1 [SM-5, 3ـhydroxyـ3ـ(3ـmethylphenyl)ـ1ـ(4ـ(Nـ(5ـmethylisoxazolـ3ـyl)sulfamoyl)phenyl)triazene] |
| 12.21 (acarbose) μg/mL |  |  |  | C[C@H]1O[C@H](O[C@H]2[C@H](O)[C@@H](O)[C@@H](O[C@H]3[C@H](O)[C@@H](O)C(O)O[C@@H]3CO)O[C@@H]2CO)[C@H](O)[C@@H](O)[C@@H]1N[C@H]1C=C(CO)[C@@H](O)[C@H](O)[C@H]1O (some centres unmarked) [acarbose, reference compound] |
| 222.91 µg/mL | 624 µM | 624 µg/mL | 282.32 µg/mL | CCCN(O)N=Nc1ccc(S(=O)(=O)Nc2cc(C)on2)cc1 [SM-3, 3ـhydroxyـ3ـpropylـ1ـ(4ـ(Nـ(5ـmethylisoxazolـ3ـyl)sulfamoyl)phenyl)triazene] |
| 341 µg/mL | 558 µM | 472.08 µg/mL | 92.075 µg/mL | Cc1cccc(N(O)N=Nc2ccc(S(=O)(=O)Nc3nccs3)cc2)c1 [ST-5, 3ـhydroxyـ3ـ(3ـmethylphenyl)ـ1ـ(4ـ(Nـ(thiazolـ2ـyl)sulfamoyl)phenyl)triazene] |
| 292 µg/mL | 546 µM and 548 µM | 423 µg/mL and 423.91 µg/mL | 164.34 µg/mL | Cc1cccc(N(O)N=Nc2ccc(S(=O)(=O)Nc3onc(C)c3C)cc2)c1 [SF-5, 3ـhydroxyـ3ـ(3ـmethylphenyl)ـ1ـ(4ـ(Nـ(3,4ـdimethylisoxazolـ5ـyl)sulfamoyl)phenyl)triazene] |
| 201.99 µg/mL | 376 µM |  | 401.72 µg/mL | CCN(O)N=Nc1ccc(S(=O)(=O)Nc2cc(C)on2)cc1 [SM-2, 3ـhydroxyـ3ـethylـ1ـ(4ـ(Nـ(5ـmethylisoxazolـ3ـyl)sulfamoyl)phenyl)triazene] |
| 280.03 µg/mL | 550 µM | 565.88 µg/mL |  | O=S(=O)(Nc1nccs1)c1ccc(N=NN(O)c2ccccc2)cc1 [ST-4, 3ـhydroxyـ3ـphenylـ1ـ(4ـ(Nـ(thiazolـ2ـyl)sulfamoyl)phenyl)triazene] |
| 238 µg/mL | 559 µM | 488 µg/mL and 488.06 µg/mL |  | CN(O)N=Nc1ccc(S(=O)(=O)Nc2nccs2)cc1 [ST-1, 3ـhydroxyـ3ـmethylـ1ـ(4ـ(Nـ(thiazolـ2ـyl)sulfamoyl)phenyl)triazene] |
| 249 µg/mL | 469 µM | 583.31 µg/mL | 104.13 µg/mL | Cc1cc(NS(=O)(=O)c2ccc(N=NN(O)c3ccccc3)cc2)no1 [SM-4, 3ـhydroxyـ3ـphenylـ1ـ(4ـ(Nـ(5ـmethylisoxazolـ3ـyl)sulfamoyl)phenyl)triazene] |
| 270 µg/mL | 531 µM | 556.65 µg/mL |  | Cc1noc(NS(=O)(=O)c2ccc(N=NN(C)O)cc2)c1C [SF-1, 3ـhydroxyـ3ـmethylـ1ـ(4ـ(Nـ(3,4ـdimethylisoxazolـ5ـyl)sulfamoyl)phenyl)triazene] |
|  | 698 µM | 426 µg/mL and 426.75 µg/mL | 252.96 µg/mL | Cc1cc(NS(=O)(=O)c2ccc(N=NN(C)O)cc2)no1 [SM-1, 3ـhydroxyـ3ـmethylـ1ـ(4ـ(Nـ(5ـmethylisoxazolـ3ـyl)sulfamoyl)phenyl)triazene] |
| 329 µg/mL | 612 µM | 587.28 µg/mL | 70 µg/mL and 70.62 µg/mL | Cc1ccc(N(O)N=Nc2ccc(S(=O)(=O)Nc3onc(C)c3C)cc2)cc1 [SF-6, 3ـhydroxyـ3ـ(4ـmethylphenyl)ـ1ـ(4ـ(Nـ(3,4ـdimethylisoxazolـ5ـyl)sulfamoyl)phenyl)triazene] |
| 262.74 µg/mL | 425 µM | 550.32 µg/mL | 250.26 µg/mL | Cc1ccc(N(O)N=Nc2ccc(S(=O)(=O)Nc3cc(C)on3)cc2)cc1 [SM-6, 3ـhydroxyـ3ـ(4ـmethylphenyl)ـ1ـ(4ـ(Nـ(5ـmethylisoxazolـ3ـyl)sulfamoyl)phenyl)triazene] |
| 235.55 µg/mL | 419 µM | 490.82 µg/mL | 218.94 µg/mL | CCCN(O)N=Nc1ccc(S(=O)(=O)Nc2onc(C)c2C)cc1 [SF-3, 3ـhydroxyـ3ـpropylـ1ـ(4ـ(Nـ(3,4ـdimethylisoxazolـ5ـyl)sulfamoyl)phenyl)triazene] |
| 252 µg/mL | 586 µM | 662 µg/mL and 662.79 µg/mL | 160.145 µg/mL | CCCN(O)N=Nc1ccc(S(=O)(=O)Nc2nccs2)cc1 [ST-3, 3ـhydroxyـ3ـpropylـ1ـ(4ـ(Nـ(thiazolـ2ـyl)sulfamoyl)phenyl)triazene] |
| 233 µg/mL | 452 µM | 578.76 µg/mL |  | Cc1noc(NS(=O)(=O)c2ccc(N=NN(O)c3ccccc3)cc2)c1C [SF-4, 3ـhydroxyـ3ـphenylـ1ـ(4ـ(Nـ(3,4ـdimethylisoxazolـ5ـyl)sulfamoyl)phenyl)triazene] |
|  |  | 29.12 (ascorbic acid) μg/mL | 69.13 (ascorbic acid) μg/mL | O=C1O[C@H]([C@@H](O)CO)C(O)=C1O [ascorbic acid, reference compound] |
| 248.64 µg/mL | 625 µM | 614.17 µg/mL | 229.83 µg/mL | CCN(O)N=Nc1ccc(S(=O)(=O)Nc2onc(C)c2C)cc1 [SF-2, 3ـhydroxyـ3ـethylـ1ـ(4ـ(Nـ(3,4ـdimethylisoxazolـ5ـyl)sulfamoyl)phenyl)triazene] |
| 219 µg/mL | 707 µM | 532.35 µg/mL | 232.39 µg/mL and 232.393 µg/mL | CCN(O)N=Nc1ccc(S(=O)(=O)Nc2nccs2)cc1 [ST-2, 3ـhydroxyـ3ـethylـ1ـ(4ـ(Nـ(thiazolـ2ـyl)sulfamoyl)phenyl)triazene] |
